Data as given in ChEMBL document CHEMBL3045285, “Synthesis and insecticidal activities of novel anthranilic diamides containing modified N-pyridylpyrazoles” (2010).

What was measured:
Type in all cases: functional
Plutella xylostella [1] = test: Insecticidal activity against second-instar larval stage of Plutella xylostella (diamondback moth) in cabbage leaves assessed as mortality at 1 mg/l at 25 +/-1 degC treated for 3 secs before larva infestation measured after 2 days by leaf-dip method; conditions: 48 h
Procedure, shortened: (§1)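 Greenhouse-reared diamondback moth larvae tested by leaf-dip method at 25 ± 1 °C. Test solution made at 200 mg/L, then diluted with distilled water to working concentrations. Mortality scored dead/alive, corrected with Abbott's formula and expressed on a 0–100 scale.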

Plutella xylostella [2] = test: Insecticidal activity against second-instar larval stage of Plutella xylostella (diamondback moth) in cabbage leaves assessed as mortality at 5 mg/l at 25 +/-1 degC treated for 3 secs before larva infestation measured after 2 days by leaf-dip method; conditions: 48 h; procedure, shortened: as §1
Mythimna separata [3] = test: Insecticidal activity against fourth-instar larval stage of Mythimna separata (Oriental armyworm) in compound pretreated Zea mays L. Tangyu 10 leaves assessed as mortality at 50 mg/l at 25 +/-1 degC after 2 days
Procedure, shortened: (§2)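 Greenhouse-reared fourth-instar oriental armyworm larvae. Corn (Tangyu 10) leaves laid on moist filter paper in Petri dishes, sprayed with test solution (200 mg/L solution diluted in distilled water), then air-dried. Ten larvae per dish. Held at 25 ± 1 °C; mortality scored dead/alive 2 days post-treatment. Triplicate treatments, Abbott-corrected, 0–100 scale.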

Plutella xylostella [4] = test: Insecticidal activity against second-instar larval stage of Plutella xylostella (diamondback moth) in cabbage leaves assessed as mortality at 20 mg/l at 25 +/-1 degC treated for 3 secs before larva infestation measured after 2 days by leaf-dip method; conditions: 48 h; procedure, shortened: as §1
Mythimna separata [5] = test: Insecticidal activity against fourth-instar larval stage of Mythimna separata (Oriental armyworm) in compound pretreated Zea mays L. Tangyu 10 leaves assessed as mortality at 200 mg/l at 25 +/-1 degC after 2 days; procedure, shortened: as §2
Mythimna separata [6] = test: Insecticidal activity against fourth-instar larval stage of Mythimna separata (Oriental armyworm) in compound pretreated Zea mays L. Tangyu 10 leaves assessed as mortality at 100 mg/l at 25 +/-1 degC after 2 days; procedure, shortened: as §2
Plutella xylostella [7] = test: Insecticidal activity against second-instar larval stage of Plutella xylostella (diamondback moth) in cabbage leaves assessed as mortality at 2.5 mg/l at 25 +/-1 degC treated for 3 secs before larva infestation measured after 2 days by leaf-dip method; conditions: 48 h; procedure, shortened: as §1
Mythimna separata [8] = test: Insecticidal activity against fourth-instar larval stage of Mythimna separata (Oriental armyworm) in compound pretreated Zea mays L. Tangyu 10 leaves assessed as mortality at 20 mg/l at 25 +/-1 degC after 2 days; procedure, shortened: as §2
Plutella xylostella [9] = test: Insecticidal activity against second-instar larval stage of Plutella xylostella (diamondback moth) in cabbage leaves assessed as mortality at 10 mg/l at 25 +/-1 degC treated for 3 secs before larva infestation measured after 2 days by leaf-dip method; conditions: 48 h; procedure, shortened: as §1
Mythimna separata [10] = test: Insecticidal activity against fourth-instar larval stage of Mythimna separata (Oriental armyworm) in compound pretreated Zea mays L. Tangyu 10 leaves assessed as mortality at 10 mg/l at 25 +/-1 degC after 2 days; procedure, shortened: as §2

Row | SMILES | mortality at 50 µg/mL (Mythimna separata [3]) [%] | mortality at 200 µg/mL (Mythimna separata [5]) [%] | mortality at 100 µg/mL (Mythimna separata [6]) [%] | mortality at 20 µg/mL (Mythimna separata [8]) [%] | also measured
1 | CC(=O)OCc1cc(C(=O)Nc2c(C)cc(Cl)cc2C(=O)NC(C)C)n(-c2ncccc2Cl)n1 | 100 | 100 | 100 | 100 | mortality at 1 µg/mL (Plutella xylostella [1]): 0%; mortality at 5 µg/mL (Plutella xylostella [2]): 95%; mortality at 20 µg/mL (Plutella xylostella [4]): 100%; mortality at 2.5 µg/mL (Plutella xylostella [7]): 60%; mortality at 10 µg/mL (Plutella xylostella [9]): 100%; mortality at 10 µg/mL (Mythimna separata [10]): 20%
2 | CNC(=O)c1cc(Cl)cc(C)c1NC(=O)c1cc(CNS(C)(=O)=O)nn1-c1ncccc1Cl |  | 100 | 60 |  | 
3 | CNC(=O)c1cc(Cl)cc(C)c1NC(=O)c1cc(CNC(=O)c2ccccc2)nn1-c1ncccc1Cl |  | 20 |  |  | 
4 | CNC(=O)c1cc(Cl)cc(C)c1NC(=O)c1cc(CNC(C)=O)nn1-c1ncccc1Cl | 100 | 100 | 100 | 0 | 
5 | CNC(=O)c1cc(Cl)cc(C)c1NC(=O)c1cc(CN)nn1-c1ncccc1Cl |  | 20 |  |  | 
6 | CNC(=O)c1cc(Cl)cc(C)c1NC(=O)c1cc(C=O)nn1-c1ncccc1Cl |  | 100 | 40 |  | 
7 | CNC(=O)c1cc(Cl)cc(C)c1NC(=O)c1cc(CO)nn1-c1ncccc1Cl | 100 | 100 | 100 | 60 | 
8 | CNC(=O)c1cc(Cl)cc(C)c1NC(=O)c1cc(COC(=O)c2ccccc2)nn1-c1ncccc1Cl | 100 | 100 | 100 | 40 | 
9 | CNC(=O)c1cc(Cl)cc(C)c1NC(=O)c1cc(COC(=O)COC(C)=O)nn1-c1ncccc1Cl | 100 | 100 | 100 | 40 | 
10 | CNC(=O)c1cc(Cl)cc(C)c1NC(=O)c1cc(COC(=O)CCCCl)nn1-c1ncccc1Cl | 100 | 100 | 100 | 60 | 
11 | CNC(=O)c1cc(Cl)cc(C)c1NC(=O)c1cc(COC(=O)C(F)(F)F)nn1-c1ncccc1Cl | 100 | 100 | 100 | 20 | 
12 | CNC(=O)c1cc(Cl)cc(C)c1NC(=O)c1cc(COS(=O)(=O)c2ccc(C)cc2)nn1-c1ncccc1Cl | 100 | 100 | 100 | 80 | 
13 | CNC(=O)c1cc(Cl)cc(C)c1NC(=O)c1cc(COS(C)(=O)=O)nn1-c1ncccc1Cl | 100 | 100 | 100 | 40 | 
14 | CCCNC(=O)c1cccc(C)c1NC(=O)c1cc(COC(C)=O)nn1-c1ncccc1Cl | 100 | 100 | 100 | 40 | 
15 | CC(=O)OCc1cc(C(=O)Nc2c(C)cccc2C(=O)NC2CC2)n(-c2ncccc2Cl)n1 | 100 | 100 | 100 | 40 | 
16 | CC(=O)OCc1cc(C(=O)Nc2c(C)cccc2C(=O)NC(C)C)n(-c2ncccc2Cl)n1 | 100 | 100 | 100 | 100 | mortality at 5 µg/mL (Plutella xylostella [2]): 0%; mortality at 20 µg/mL (Plutella xylostella [4]): 100%; mortality at 10 µg/mL (Plutella xylostella [9]): 60%; mortality at 10 µg/mL (Mythimna separata [10]): 0%
17 | CNC(=O)c1cccc(C)c1NC(=O)c1cc(COC(C)=O)nn1-c1ncccc1Cl |  | 100 | 60 |  | 
18 | CC(=O)OCc1cc(C(=O)Nc2c(C)cc(Cl)cc2C(=O)NCc2ccccc2)n(-c2ncccc2Cl)n1 | 100 | 100 | 100 | 40 | 
19 | CONC(=O)c1cc(Cl)cc(C)c1NC(=O)c1cc(COC(C)=O)nn1-c1ncccc1Cl |  | 100 | 0 |  | 
20 | CNC(=O)c1cc(Cl)cc(C)c1NC(=O)c1cc(COC(C)=O)nn1-c1ncccc1Cl | 100 | 100 | 100 | 100 | mortality at 1 µg/mL (Plutella xylostella [1]): 0%; mortality at 5 µg/mL (Plutella xylostella [2]): 70%; mortality at 20 µg/mL (Plutella xylostella [4]): 100%; mortality at 2.5 µg/mL (Plutella xylostella [7]): 45%; mortality at 10 µg/mL (Plutella xylostella [9]): 90%; mortality at 10 µg/mL (Mythimna separata [10]): 0%
21 | CCCCNC(=O)c1cc(C(=O)Nc2c(C)cc(Cl)cc2C(=O)NC)n(-c2ncccc2Cl)n1 | 100 | 100 | 100 | 20 | 
22 | CNC(=O)c1cc(Cl)cc(C)c1NC(=O)c1cc(C(=O)NC2CCCCC2)nn1-c1ncccc1Cl |  | 0 |  |  | 

Row | SMILES | mortality at 50 µg/mL (Mythimna separata [3]) [%] | mortality at 200 µg/mL (Mythimna separata [5]) [%] | mortality at 100 µg/mL (Mythimna separata [6]) [%] | mortality at 20 µg/mL (Mythimna separata [8]) [%] | also measured
23 | CNC(=O)c1cc(Cl)cc(C)c1NC(=O)c1cc(C(=O)Nc2ccccc2)nn1-c1ncccc1Cl | 100 | 100 | 100 | 0 | 
24 | CNC(=O)c1cc(Cl)cc(C)c1NC(=O)c1cc(C(=O)NC(C)(C)C)nn1-c1ncccc1Cl | 100 | 100 | 100 | 40 | 
25 | CNC(=O)c1cc(Cl)cc(C)c1NC(=O)c1cc(C(=O)NC(C)C)nn1-c1ncccc1Cl | 100 | 100 | 100 | 60 | 
26 | CNC(=O)c1cc(Cl)cc(C)c1NC(=O)c1cc(C(=O)NCc2ccccc2)nn1-c1ncccc1Cl | 100 | 100 | 100 | 20 | 
27 | CCCCNC(=O)c1cc(Cl)cc(C)c1NC(=O)c1cc(C(=O)NC)nn1-c1ncccc1Cl |  | 100 | 20 |  | 
28 | CNC(=O)c1cc(C(=O)Nc2c(C)cc(Cl)cc2C(=O)NCc2ccccc2)n(-c2ncccc2Cl)n1 |  | 100 | 60 |  | 
29 | CNC(=O)c1cc(C(=O)Nc2c(C)cc(Cl)cc2C(=O)NOC)n(-c2ncccc2Cl)n1 |  | 0 |  |  | 
30 | CNC(=O)c1cc(C(=O)Nc2c(C)cc(Cl)cc2C(=O)NC2CC2)n(-c2ncccc2Cl)n1 | 100 | 100 | 100 | 100 | mortality at 20 µg/mL (Plutella xylostella [4]): 50%; mortality at 10 µg/mL (Plutella xylostella [9]): 0%; mortality at 10 µg/mL (Mythimna separata [10]): 20%
31 | CNC(=O)c1cc(C(=O)Nc2c(C)cc(Cl)cc2C(=O)NC(C)C)n(-c2ncccc2Cl)n1 |  | 100 | 60 |  | 
32 | CNC(=O)c1cc(C(=O)Nc2c(C)cc(Cl)cc2C(=O)NC)n(-c2ncccc2Cl)n1 |  | 100 | 60 |  | 
33 | CNC(=O)c1cc(Cl)cc(C)c1NC(=O)c1cc(C(=O)OC2CCCCC2)nn1-c1ncccc1Cl |  | 100 | 40 |  | 
34 | CNC(=O)c1cc(Cl)cc(C)c1NC(=O)c1cc(C(=O)OCc2ccccc2)nn1-c1ncccc1Cl |  | 100 | 40 |  | 
35 | CNC(=O)c1cc(Cl)cc(C)c1NC(=O)c1cc(C(=O)OC(C)C)nn1-c1ncccc1Cl |  | 80 |  |  | 
36 | CCOC(=O)c1cc(C(=O)Nc2c(C)cc(Cl)cc2C(=O)NCc2ccccc2)n(-c2ncccc2Cl)n1 |  | 20 |  |  | 
37 | CCOC(=O)c1cc(C(=O)Nc2c(C)cccc2C(=O)NC(C)C)n(-c2ncccc2Cl)n1 | 60 | 100 | 100 |  | 
38 | CCCNC(=O)c1cccc(C)c1NC(=O)c1cc(C(=O)OCC)nn1-c1ncccc1Cl | 60 | 100 | 100 |  | 
39 | CCCCOC(=O)c1cc(C(=O)Nc2c(C)cc(Cl)cc2C(=O)NC)n(-c2ncccc2Cl)n1 |  | 80 |  |  | 
40 | CCOC(=O)c1cc(C(=O)Nc2c(C)cc(Cl)cc2C(=O)NC(C)C)n(-c2ncccc2Cl)n1 |  | 70 |  |  | 
41 | CCOC(=O)c1cc(C(=O)Nc2c(C)cc(Cl)cc2C(=O)NC(C)(C)C)n(-c2ncccc2Cl)n1 | 70 | 100 | 100 |  | 
42 | CCOC(=O)c1cc(C(=O)Nc2c(C)cc(Cl)cc2C(=O)NC2CC2)n(-c2ncccc2Cl)n1 | 80 | 100 | 100 |  | 
43 | CCOC(=O)c1cc(C(=O)Nc2c(C)cc(Cl)cc2C(=O)NOC)n(-c2ncccc2Cl)n1 |  | 50 |  |  | 
44 | CCOC(=O)c1cc(C(=O)Nc2c(C)cc(Cl)cc2C(=O)NC)n(-c2ncccc2Cl)n1 |  | 80 |  |  | 
